Results published in ChEMBL document CHEMBL4732162, “Design, synthesis and evaluation of novel ErbB/HDAC multitargeted inhibitors with selectivity in EGFR mutant cell lines” (Eur J Med Chem, 2021).
Active and inactive are the calls of the source. The rule behind the calls is not given here.

Assays:
[1] = biological target: T1, Epidermal growth factor receptor (Homo sapiens, UniProt P00533); assay: Inhibition of EGFR in human NCI-H1975 cells assessed as reduction in EGFR phosphorylation at Tyr-1068 residues at 1 uM after 48 hrs by Western blot analysis; assay type: cell-based
T1 sequence (P00533 whole entry): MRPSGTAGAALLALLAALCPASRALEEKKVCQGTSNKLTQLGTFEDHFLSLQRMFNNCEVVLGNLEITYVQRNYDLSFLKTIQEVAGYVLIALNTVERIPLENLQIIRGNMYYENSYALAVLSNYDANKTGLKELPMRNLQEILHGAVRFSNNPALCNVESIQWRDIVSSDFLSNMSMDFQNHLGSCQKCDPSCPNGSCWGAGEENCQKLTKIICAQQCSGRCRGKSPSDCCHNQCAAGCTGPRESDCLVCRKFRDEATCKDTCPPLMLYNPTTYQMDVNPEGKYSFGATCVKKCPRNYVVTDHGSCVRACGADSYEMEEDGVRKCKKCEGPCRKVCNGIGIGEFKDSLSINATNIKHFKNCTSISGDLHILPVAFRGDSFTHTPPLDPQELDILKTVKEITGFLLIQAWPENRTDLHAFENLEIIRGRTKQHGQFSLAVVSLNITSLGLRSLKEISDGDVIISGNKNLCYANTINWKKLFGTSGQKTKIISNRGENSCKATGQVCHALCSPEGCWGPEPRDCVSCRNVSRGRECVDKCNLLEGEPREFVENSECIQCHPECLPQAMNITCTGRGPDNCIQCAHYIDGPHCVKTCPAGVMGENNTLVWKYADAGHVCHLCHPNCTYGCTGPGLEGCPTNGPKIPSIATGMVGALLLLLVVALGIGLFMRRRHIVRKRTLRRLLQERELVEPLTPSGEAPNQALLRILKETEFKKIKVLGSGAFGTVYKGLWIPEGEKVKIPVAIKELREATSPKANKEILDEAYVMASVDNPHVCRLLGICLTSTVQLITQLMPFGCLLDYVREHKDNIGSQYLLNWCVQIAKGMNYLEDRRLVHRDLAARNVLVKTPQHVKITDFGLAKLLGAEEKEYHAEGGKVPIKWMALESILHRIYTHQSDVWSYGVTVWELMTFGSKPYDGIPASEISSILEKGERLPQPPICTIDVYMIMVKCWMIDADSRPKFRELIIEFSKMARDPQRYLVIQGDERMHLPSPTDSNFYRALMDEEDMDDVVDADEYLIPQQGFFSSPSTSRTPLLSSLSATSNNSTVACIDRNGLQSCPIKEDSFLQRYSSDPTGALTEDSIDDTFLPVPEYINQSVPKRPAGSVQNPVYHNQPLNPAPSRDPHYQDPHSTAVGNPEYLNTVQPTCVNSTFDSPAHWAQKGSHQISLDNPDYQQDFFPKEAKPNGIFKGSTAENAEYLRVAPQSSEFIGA
Procedure, shortened: (§1)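 Cells were treated with compound for 48 h and lysed on ice for 30 min in RIPA buffer with protease and phosphatase inhibitors. Lysates were cleared at 14000 g, 4 °C, and protein quantified by BCA. Samples were boiled in loading buffer, run on 10–12% SDS-PAGE and transferred to PVDF. Membranes were blocked 2 h, incubated in primary antibody overnight at 4 °C, then in secondary antibody 2 h at room temperature.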

[2] = biological target: T1, Epidermal growth factor receptor; assay: Inhibition of EGFR in human NCI-H1975 cells assessed as reduction in EGFR phosphorylation at Tyr-1173 residues at 1 uM after 48 hrs by Western blot analysis; assay type: cell-based; procedure, shortened: as §1
SK-BR-3 = assay: Antiproliferation activity against human SK-BR-3 cells incubated for 72 hrs by MTT assay; assay type: functional, cell-based; conditions: SK-BR-3, 72 h
Procedure, shortened: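 MTT assay. About 0.5–1 × 10⁴ cells/well were pre-incubated 12 h at 37 °C in 5% CO₂, then exposed to a concentration series of compound for 72 h. Formazan was dissolved in DMSO and absorbance read at 490 nm. Three wells per condition, three independent experiments. IC50 is the mean ± SD from the dose-response curves.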

A549 = assay: Antiproliferative activity against human A549 cells incubated for 72 hrs by MTT assay; assay type: functional, cell-based; conditions: A549, 72 h
[3] = biological target: Receptor tyrosine-protein kinase erbB-2 (Homo sapiens, UniProt P04626); assay: Inhibition of HER2 (unknown origin) by mobility shift assay
Chain of Receptor tyrosine-protein kinase erbB-2 (P04626 whole entry): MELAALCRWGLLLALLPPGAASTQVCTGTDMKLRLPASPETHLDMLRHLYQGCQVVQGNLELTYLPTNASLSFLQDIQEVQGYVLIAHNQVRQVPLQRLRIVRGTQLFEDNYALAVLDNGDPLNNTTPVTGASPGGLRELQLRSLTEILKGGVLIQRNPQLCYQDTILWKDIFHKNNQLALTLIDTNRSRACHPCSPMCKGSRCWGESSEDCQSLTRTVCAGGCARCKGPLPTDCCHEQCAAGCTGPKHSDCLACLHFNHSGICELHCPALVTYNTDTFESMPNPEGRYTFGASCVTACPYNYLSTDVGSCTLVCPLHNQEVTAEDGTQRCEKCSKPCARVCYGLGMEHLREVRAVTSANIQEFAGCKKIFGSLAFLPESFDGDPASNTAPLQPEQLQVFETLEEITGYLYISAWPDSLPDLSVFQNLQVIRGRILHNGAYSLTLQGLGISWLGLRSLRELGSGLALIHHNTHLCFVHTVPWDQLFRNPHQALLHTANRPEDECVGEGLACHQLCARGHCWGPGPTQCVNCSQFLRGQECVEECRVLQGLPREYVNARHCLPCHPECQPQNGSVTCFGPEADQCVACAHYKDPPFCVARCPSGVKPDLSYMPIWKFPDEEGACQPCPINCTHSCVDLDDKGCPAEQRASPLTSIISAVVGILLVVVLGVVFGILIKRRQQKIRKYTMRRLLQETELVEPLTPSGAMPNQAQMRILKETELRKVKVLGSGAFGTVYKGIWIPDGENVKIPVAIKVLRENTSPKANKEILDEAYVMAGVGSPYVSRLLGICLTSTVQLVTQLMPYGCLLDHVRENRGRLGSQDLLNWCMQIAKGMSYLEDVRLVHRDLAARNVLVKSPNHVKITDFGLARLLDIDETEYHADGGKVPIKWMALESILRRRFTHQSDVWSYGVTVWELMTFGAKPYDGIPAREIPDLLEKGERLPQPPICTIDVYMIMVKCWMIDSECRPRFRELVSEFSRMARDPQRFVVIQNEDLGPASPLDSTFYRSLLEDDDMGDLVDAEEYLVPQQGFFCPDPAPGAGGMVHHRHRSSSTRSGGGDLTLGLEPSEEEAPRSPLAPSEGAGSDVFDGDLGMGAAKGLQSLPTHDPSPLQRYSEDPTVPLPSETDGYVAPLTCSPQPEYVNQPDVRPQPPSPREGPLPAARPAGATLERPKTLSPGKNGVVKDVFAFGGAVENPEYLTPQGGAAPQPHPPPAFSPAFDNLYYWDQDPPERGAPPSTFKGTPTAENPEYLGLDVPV
Procedure, shortened: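 In vitro kinase activity was measured by mobility shift assay, run by a contract provider.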

A-431 = assay: Antiproliferative activity against human A431 cells incubated for 72 hrs by MTT assay; assay type: functional, cell-based; conditions: A-431, 72 h
NCI-H1975 = assay: Antiproliferative activity against human NCI-H1975 cells incubated for 72 hrs by MTT assay; assay type: functional, cell-based; conditions: NCI-H1975, 72 h
[4] = biological target: Epidermal growth factor receptor (Homo sapiens, UniProt P00533, L858R/T790M); assay: Inhibition of EGFR L858R/T790M (unknown origin) by mobility shift assay
Chain of Epidermal growth factor receptor (Homo sapiens, UniProt P00533, L858R/T790M) (P00533 25-1210 T790M/L858R limits assumed): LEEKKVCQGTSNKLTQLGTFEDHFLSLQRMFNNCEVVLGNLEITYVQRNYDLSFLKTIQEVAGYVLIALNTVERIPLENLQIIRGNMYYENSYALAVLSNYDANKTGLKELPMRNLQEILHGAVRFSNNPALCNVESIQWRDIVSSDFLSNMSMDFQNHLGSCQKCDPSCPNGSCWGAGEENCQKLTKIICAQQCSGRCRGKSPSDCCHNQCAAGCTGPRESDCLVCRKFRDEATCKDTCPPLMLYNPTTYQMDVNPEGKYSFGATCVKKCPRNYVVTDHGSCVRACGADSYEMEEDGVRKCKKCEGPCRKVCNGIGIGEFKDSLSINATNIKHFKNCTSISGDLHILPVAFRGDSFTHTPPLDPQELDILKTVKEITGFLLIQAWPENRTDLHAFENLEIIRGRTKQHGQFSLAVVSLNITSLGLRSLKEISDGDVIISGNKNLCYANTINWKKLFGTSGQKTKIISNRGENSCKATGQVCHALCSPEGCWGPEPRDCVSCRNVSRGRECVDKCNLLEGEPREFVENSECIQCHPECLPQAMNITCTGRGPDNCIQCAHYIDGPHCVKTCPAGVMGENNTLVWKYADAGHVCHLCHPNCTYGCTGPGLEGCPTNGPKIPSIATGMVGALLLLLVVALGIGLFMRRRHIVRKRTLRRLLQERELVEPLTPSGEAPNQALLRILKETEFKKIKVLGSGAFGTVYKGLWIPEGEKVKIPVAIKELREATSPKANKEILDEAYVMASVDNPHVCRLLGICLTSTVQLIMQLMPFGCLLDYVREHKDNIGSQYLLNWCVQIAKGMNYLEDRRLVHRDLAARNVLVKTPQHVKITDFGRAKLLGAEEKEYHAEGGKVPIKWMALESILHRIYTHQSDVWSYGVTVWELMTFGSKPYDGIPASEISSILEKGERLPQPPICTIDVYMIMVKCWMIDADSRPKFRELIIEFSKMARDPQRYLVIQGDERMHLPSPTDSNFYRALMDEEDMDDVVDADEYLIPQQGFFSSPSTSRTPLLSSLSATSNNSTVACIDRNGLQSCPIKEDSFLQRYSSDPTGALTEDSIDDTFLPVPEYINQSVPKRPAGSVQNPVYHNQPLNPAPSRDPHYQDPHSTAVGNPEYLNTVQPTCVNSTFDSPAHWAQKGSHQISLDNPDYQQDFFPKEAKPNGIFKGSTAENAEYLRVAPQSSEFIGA

NCI-H838 = assay: Antiproliferation activity against human NCI-H838 cells incubated for 72 hrs by MTT assay; assay type: functional, cell-based; conditions: NCI-H838, 72 h
Histone deacetylase 1 = Histone deacetylase 1 (Homo sapiens, UniProt Q13547); assay: Inhibition of HDAC1 (unknown origin)
[5] = biological target: T1, Epidermal growth factor receptor; assay: Inhibition of EGFR (unknown origin) by mobility shift assay
[6] = biological target: Epidermal growth factor receptor (Homo sapiens, UniProt P00533, L858R); assay: Inhibition of EGFR L858R (unknown origin) by mobility shift assay
Chain of Epidermal growth factor receptor (Homo sapiens, UniProt P00533, L858R) (P00533 25-1210 L858R limits assumed): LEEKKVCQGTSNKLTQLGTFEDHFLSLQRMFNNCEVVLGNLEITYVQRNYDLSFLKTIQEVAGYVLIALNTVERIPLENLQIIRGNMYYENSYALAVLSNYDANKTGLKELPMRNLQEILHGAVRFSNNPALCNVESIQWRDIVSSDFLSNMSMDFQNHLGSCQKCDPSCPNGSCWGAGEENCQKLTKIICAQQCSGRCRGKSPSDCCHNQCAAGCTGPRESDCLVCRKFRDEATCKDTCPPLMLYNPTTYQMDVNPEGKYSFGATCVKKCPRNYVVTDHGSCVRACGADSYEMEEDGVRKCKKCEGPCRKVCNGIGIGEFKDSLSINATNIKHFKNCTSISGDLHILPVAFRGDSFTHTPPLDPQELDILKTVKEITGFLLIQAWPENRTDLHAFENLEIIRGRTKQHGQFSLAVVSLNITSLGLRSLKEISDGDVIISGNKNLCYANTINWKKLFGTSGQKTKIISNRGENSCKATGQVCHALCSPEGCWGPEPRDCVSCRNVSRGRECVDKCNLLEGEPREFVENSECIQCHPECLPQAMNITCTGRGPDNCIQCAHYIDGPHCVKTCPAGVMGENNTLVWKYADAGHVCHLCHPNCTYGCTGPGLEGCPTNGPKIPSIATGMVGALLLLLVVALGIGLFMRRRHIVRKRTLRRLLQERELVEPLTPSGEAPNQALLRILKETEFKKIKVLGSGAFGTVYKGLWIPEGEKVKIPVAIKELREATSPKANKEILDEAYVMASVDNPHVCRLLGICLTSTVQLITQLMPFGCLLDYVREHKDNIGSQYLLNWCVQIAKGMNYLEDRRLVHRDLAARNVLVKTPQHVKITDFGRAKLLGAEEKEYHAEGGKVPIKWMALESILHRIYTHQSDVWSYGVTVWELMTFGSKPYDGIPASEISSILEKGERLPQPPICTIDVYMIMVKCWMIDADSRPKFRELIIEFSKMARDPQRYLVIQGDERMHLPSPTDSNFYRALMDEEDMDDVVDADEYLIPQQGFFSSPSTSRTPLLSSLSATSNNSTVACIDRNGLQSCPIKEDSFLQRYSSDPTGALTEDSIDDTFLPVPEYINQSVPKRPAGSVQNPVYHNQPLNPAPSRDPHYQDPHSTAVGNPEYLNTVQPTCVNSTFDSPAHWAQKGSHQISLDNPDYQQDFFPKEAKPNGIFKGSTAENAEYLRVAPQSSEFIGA

FHC = assay: Cytotoxicity against human FHC cells assessed as reduction of cell viability incubated for 72 hrs by MTT assay; assay type: ADME, cell-based
L02 = assay: cytotoxicity against human HL-7702 cells assessed as reduction of cell viability incubated for 72 hrs by MTT assay; assay type: ADME, cell-based; conditions: L02, 72 h
[7] = biological target: Histone deacetylase (Homo sapiens) (UniProt Q13547+O15379+Q9UBN7+Q92769+Q9UQL6+Q8WUI4+Q9BY41+Q96DB2+P56524+Q9UKV0+Q969S8); assay: Inhibition of HDAC in human NCI-H1975 cells assessed as increase in histone H3 acetylation at 2.5 uM after 1 to 12 hrs by Western blot analysis; assay type: cell-based; conditions: time lower 1.0 hrs, time upper […]

inhibition [1]	inhibition [2]	IC50 (SK-BR-3)	IC50 (A549)	IC50 [3]	IC50 (A-431)	IC50 (NCI-H1975)	IC50 [4]	IC50 (NCI-H838)	IC50 (Histone deacetylase 1)	IC50 [5]	IC50 [6]	inhibition [7]	Compound	IC50 (FHC)	IC50 (L02)
inactive	inactive	2130 nM	–	–	–	–	–	–	–	–	–	–	O=C(CCCCCCC(=O)Nc1ccccc1)NO [VORINOSTAT]	–	–
–	–	> 50000 nM	> 50000 nM	13 nM	15000 nM	6610 nM	8.3 nM	> 50000 nM	44 nM	0.34 nM	1.1 nM	–	C=CC(=O)Nc1cc2c(Nc3cccc(Cl)c3F)ncnc2cc1OCc1cn(CCC(=O)NO)nn1	> 25000 nM	> 25000 nM
–	–	> 50000 nM	> 50000 nM	16 nM	15600 nM	4180 nM	17 nM	> 50000 nM	132 nM	0.44 nM	1.2 nM	–	C=CC(=O)Nc1cc2c(Nc3cccc(Cl)c3F)ncnc2cc1OCc1cn(CCCCC(=O)NO)nn1	> 25000 nM	> 25000 nM
–	–	–	–	–	–	–	–	–	–	–	–	Active	COc1cc2ncnc(Nc3ccc(F)c(Cl)c3)c2cc1OCCCN1CCOCC1	–	–
–	–	> 50000 nM	> 50000 nM	8 nM	16900 nM	2800 nM	–	> 50000 nM	34 nM	–	–	–	C=CC(=O)Nc1cc2c(Nc3cccc(Cl)c3F)ncnc2cc1OCc1cn(CCCC(=O)NO)nn1	> 25000 nM	> 25000 nM
–	–	24800 nM	> 50000 nM	3.7 nM	16300 nM	21000 nM	16 nM	> 50000 nM	> 1000 nM	1.1 nM	2.2 nM	–	C=CC(=O)Nc1cc2c(Nc3ccc(OCc4cccc(F)c4)c(Cl)c3)ncnc2cc1OCc1cn(CCC(=O)NO)nn1	> 25000 nM	> 25000 nM
–	–	16000 nM	> 50000 nM	3.8 nM	18800 nM	14500 nM	14 nM	> 50000 nM	> 1000 nM	1.5 nM	2.6 nM	–	C=CC(=O)Nc1cc2c(Nc3ccc(OCc4cccc(F)c4)c(Cl)c3)ncnc2cc1OCc1cn(CCCCC(=O)NO)nn1	> 25000 nM	> 25000 nM
–	–	20000 nM	> 50000 nM	7.3 nM	15000 nM	2500 nM	1.8 nM	> 50000 nM	292 nM	0.35 nM	0.88 nM	–	C=CC(=O)Nc1cc2c(Nc3ccc(F)c(Cl)c3)ncnc2cc1OCc1cn(CCCCC(=O)NO)nn1	> 25000 nM	> 25000 nM
–	–	> 50000 nM	> 50000 nM	5.4 nM	22000 nM	4450 nM	2.3 nM	> 50000 nM	93 nM	0.33 nM	1.1 nM	–	C=CC(=O)Nc1cc2c(Nc3ccc(F)c(Cl)c3)ncnc2cc1OCc1cn(CCC(=O)NO)nn1	> 25000 nM	> 25000 nM
–	–	20200 nM	> 50000 nM	3.7 nM	19900 nM	12000 nM	15 nM	> 50000 nM	> 1000 nM	1.8 nM	2.9 nM	–	C=CC(=O)Nc1cc2c(Nc3ccc(OCc4cccc(F)c4)c(Cl)c3)ncnc2cc1OCc1cn(CCCC(=O)NO)nn1	> 25000 nM	> 25000 nM
